9 compounds from publication PMC10184136 (RSC Advances, 2023) can be followed below.

Entries after “also recorded” stand apart in the source; their conditions may differ.

Data set [1] addresses calf intestinal alkaline phosphatase (CIALP) (Bos taurus, UniProt P19111). The data set is described as follows: Alkaline phosphatase inhibition assay. Format: biochemical.
For data set [2], the system named is red blood cell membrane (bovine erythrocytes). The data set is described as follows: Hemolytic activity. The class given is cell-based. The settings on record: bovine erythrocyte (RBC) suspension, pH 7.4. The gist of the method: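 Bovine blood was collected in EDTA, diluted with 0.9% NaCl and centrifuged at 1000×g for 10 min. Erythrocytes were suspended in phosphate saline buffer, pH 7.4. 20 μl of a 10 mg ml−1 compound solution was added to 180 μl RBC suspension and incubated 30 min at room temperature. PBS was the negative control and Triton X-100 the positive control. % hemolysis was calculated by formula; mean ± SEM.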

Another data set concerns the target alkaline phosphatase (Bos taurus, UniProt P19111). Nature of the data set: Kinetic analysis. The class given is biochemical, calf. The settings on record: for K m / V max: substrate p-NPP. The gist of the method:
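Run under the same pre-incubation and conditions as the CIALP p-NPP assay. p-NPP was used at 10, 5, 2.5, 1.25, 0.625 and 0.3125 mM with inhibitor at 0, 0.106, 0.211 and 0.422 μM. Initial velocities came from the linear absorbance phase, read at 1-min intervals up to 10 min. Inhibition type was taken from Lineweaver–Burk plots (1/V vs 1/[S]). Ki came from a secondary plot of slope vs inhibitor concentration, with linear least-squares fits.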

Sequence of alkaline phosphatase (P19111 20-506 limits assumed): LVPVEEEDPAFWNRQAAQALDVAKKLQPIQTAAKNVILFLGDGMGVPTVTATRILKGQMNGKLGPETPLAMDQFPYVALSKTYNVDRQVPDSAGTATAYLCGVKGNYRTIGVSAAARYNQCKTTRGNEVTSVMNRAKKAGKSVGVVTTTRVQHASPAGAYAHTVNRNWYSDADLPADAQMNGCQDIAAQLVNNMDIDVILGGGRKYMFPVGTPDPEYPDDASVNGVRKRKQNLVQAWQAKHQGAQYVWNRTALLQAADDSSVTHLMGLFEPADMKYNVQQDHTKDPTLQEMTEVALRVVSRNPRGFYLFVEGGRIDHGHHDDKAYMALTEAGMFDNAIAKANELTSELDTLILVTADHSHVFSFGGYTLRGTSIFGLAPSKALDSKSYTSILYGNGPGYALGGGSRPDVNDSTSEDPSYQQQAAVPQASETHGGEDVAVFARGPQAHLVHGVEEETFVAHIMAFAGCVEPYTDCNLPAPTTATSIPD
Sequence of calf intestinal alkaline phosphatase (CIALP) (P19111 20-506 limits assumed): as above

Regarding `O=C(CCSc1nnc(-c2ccccc2)o1)Nc1nccs1` [8a, 3-[(5-Phenyl-1,3,4-oxadiazol-2-yl)sulfanyl]-N-(1,3-thiazol-2-yl)propanamide], the IC50 (usually the concentration needed to halve the response being measured) in data set [1] stood at 3.98 ± 0.356 µM. In data set [2], this compound yielded a hemolysis at 30 min, 1 mg/mL of 7.79 ± 0.02%.

In the case of `O=C(CCSc1nnc(-c2ccc(O)cc2)o1)Nc1nccs1` [8b, 3-{[5-(4-Hydroxyphenyl)-1,3,4-oxadiazol-2-yl]sulfanyl}-N-(1,3-thiazol-2-yl)propanamide], the IC50 in data set [1] stood at 5.99 ± 0.417 µM. Further, in data set [2], the hemolysis at 30 min, 1 mg/mL was found to be 5.68 ± 0.04%.

As to `Nc1ccc(-c2nnc(SCCC(=O)Nc3nccs3)o2)cc1` [8c, 3-{[5-(4-Aminophenyl)-1,3,4-oxadiazol-2-yl]sulfanyl}-N-(1,3-thiazol-2-yl)propanamide], the IC50 in data set [1] is 8.73 ± 0.664 µM. This compound also yielded a hemolysis at 30 min, 1 mg/mL in data set [2] of 7.58 ± 0.01%.

As for `Cc1ccc(-c2nnc(SCCC(=O)Nc3nccs3)o2)cc1` [8d, 3-{[5-(4-Methylphenyl)-1,3,4-oxadiazol-2-yl]sulfanyl}-N-(1,3-thiazol-2-yl)propanamide], the IC50 in data set [1] amounted to 1.88 ± 0.071 µM. In addition, the hemolysis at 30 min, 1 mg/mL in data set [2] is 8.32 ± 0.03%.

Turning to `Cc1cnc(NC(=O)CCSc2nnc(-c3ccccc3)o2)s1` [8e, N-(5-Methyl-1,3-thiazol-2-yl)-3-[(5-phenyl-1,3,4-oxadiazol-2-yl)sulfanyl]propanamide], the IC50 in data set [1] was 6.32 ± 0.551 µM. In data set [2], this compound registered a hemolysis at 30 min, 1 mg/mL of 6.84 ± 0.03%.

The compound `Cc1cnc(NC(=O)CCSc2nnc(-c3ccc(O)cc3)o2)s1` [8f, 3-{[5-(4-Hydroxyphenyl)-1,3,4-oxadiazol-2-yl]sulfanyl}-N-(5-methyl-1,3-thiazol-2-yl)propanamide] yielded an IC50 in data set [1] of 2.16 ± 0.118 µM. This compound gave a hemolysis at 30 min, 1 mg/mL in data set [2] of 7.47 ± 0.05%.

`Cc1cnc(NC(=O)CCSc2nnc(-c3ccc(N)cc3)o2)s1` [8g, 3-{[5-(4-Aminophenyl)-1,3,4-oxadiazol-2-yl]sulfanyl}-N-(5-methyl-1,3-thiazol-2-yl)propanamide] showed an IC50 in data set [1] of 0.211 ± 0.019 µM. Moreover, the hemolysis at 30 min, 1 mg/mL in data set [2] is 8.82 ± 0.02%. In addition, on alkaline phosphatase, the affinity corresponds to a Ki of 0.42 µM. Further, the K m on alkaline phosphatase (8g 0.106 μM), at alkaline phosphatase (8g 0.211 μM) and at alkaline phosphatase (8g 0.422 μM) was 360 µM each time. Also, the V max on alkaline phosphatase (8g 0.106 μM) was 0.003004 ΔA min^−1; at alkaline phosphatase (8g 0.211 μM), 0.002406 ΔA min^−1; on alkaline phosphatase (8g 0.422 μM) it was 0.001826 ΔA min^−1. In addition, the Inhibition type entry at alkaline phosphatase (Lineweaver–Burk plots) was “non-competitively; also recorded: Non-competitive”.

Consider `Cc1cnc(NC(=O)CCSc2nnc(-c3cccc([N+](=O)[O-])c3)o2)s1` [8h, N-(5-Methyl-1,3-thiazol-2-yl)-3-{[5-(3-nitrophenyl)-1,3,4-oxadiazol-2-yl]sulfanyl}propanamide], for which the IC50 in data set [1] turned out to be 3.75 ± 0.981 µM. Further, the hemolysis at 30 min, 1 mg/mL in data set [2] amounted to 8.63 ± 0.02%.

`CC(C)(C)CC(C)(C)c1ccc(OCCO)cc1` [Triton X, reference compound] gave a hemolysis at 30 min, 1 mg/mL in data set [2] of 89 ± 0.01%.
